KCNQ1 block: inhibitors of human KCNQ1 channel, primary screen, cell-based, thallium flux, high-throughput; Potassium voltage-gated channel subfamily KQT member 1 (Homo sapiens), P51787; CHO-K1 KCNQ1, FluxOR thallium flux fluorescence; stronger effect = higher value; B-score at 10 µM; actives 1.3% (n = 310,000); AID 2642, 2010;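 active means compounds whose thallium flux B-score, printed positive for inhibition, exceeds three library SD while starting fluorescence stays within three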;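 further: channel opened by potassium depolarization with thallium stimulus after 20 min compound exposure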
Kir21 block: inhibitors of mouse Kir2.1 inward-rectifier potassium channel; AID 1672, 2009; actives 0.85% (n = 310,000); B-score at 10 µM; HEK293-Kir2.1, FluxOR thallium flux fluorescence; stronger effect = lower value;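 active means fluorescence ratio B-score at or below minus 3 SD of library scores, with starting-brightness B-score within 2 SD, cut at about -4.2 in these data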;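 further: channel flux triggered by added potassium and thallium sulfate stimulus; B-score of peak minus minimum fluorescence over baseline after thallium stimulus; more negative B-score means stronger Kir2.1 block with less thallium influx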
Target sequence (P35561 whole entry, looked up): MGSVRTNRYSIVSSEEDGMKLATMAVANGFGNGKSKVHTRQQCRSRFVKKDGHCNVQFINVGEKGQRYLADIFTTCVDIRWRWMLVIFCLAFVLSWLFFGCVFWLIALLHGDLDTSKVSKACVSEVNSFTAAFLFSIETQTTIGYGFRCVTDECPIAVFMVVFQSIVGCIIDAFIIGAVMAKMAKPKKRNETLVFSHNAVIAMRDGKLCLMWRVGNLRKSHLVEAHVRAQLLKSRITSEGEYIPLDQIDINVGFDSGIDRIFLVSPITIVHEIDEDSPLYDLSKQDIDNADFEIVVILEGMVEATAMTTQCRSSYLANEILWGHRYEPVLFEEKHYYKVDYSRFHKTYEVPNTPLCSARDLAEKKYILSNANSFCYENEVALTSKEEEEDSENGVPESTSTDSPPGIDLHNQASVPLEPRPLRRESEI
hERG protect: hERG rescue from dofetilide block, primary screen, cell-based, CHO-hERG, FluxOR thallium flux, dofetilide IC70 | Voltage-gated inwardly rectifying potassium channel KCNH2 (Homo sapiens), Q12809 | dofetilide IC70 present | activation (rescue from dofetilide block), less the hit threshold, % at 10 µM | actives 0.51% (n = 310,000);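 active means activation above the mean of controls blocked by dofetilide plus 5 SD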;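 further: thallium influx through hERG after potassium depolarization seen as dye fluorescence rise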
KCNQ1 pot: potentiators or activators of KCNQ1 channel, primary screen, cell-based, thallium flux, high-throughput | Potassium voltage-gated channel subfamily KQT member 1 (Homo sapiens), P51787 | CHO-K1 KCNQ1, thallium flux FluxOR fluorescence; stronger effect = higher value | B-score at 10 µM | actives 0.35% (n = 310,000) | AID 2648, 2010;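 active means fluorescence ratio B-score, a plate-corrected score, at least three library SD, with initial intensity B-score within 5 SD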
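assay system = KCNQ1-transfected CHO-K1 cells | medium = assay buffer with matched DMSO | probe or stimulus = depolarizing K+/Tl+ stimulus, K2SO4 and Tl2SO4 each 12.5 mM in 5x stock | dosing = single dose | incubation = dye 90 min, compound 20 min, room temperature | detection = kinetic FluxOR fluorescence, 10 s baseline plus 110 s post-stimulus | evaluation = ratio B score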
KCNK9 inh: KCNK9 potassium channel inhibitors, primary screen, HEK293 cells, thallium flux | B-score at 10 µM | FluxOR thallium flux fluorescence; stronger effect = lower value | actives 1.2% (n = 310,000);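 active means ratio B-score over 3 SD below the library mean, with starting fluorescence within 5 SD of its mean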;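 further: negative B-score means less thallium flux so channel inhibition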
KCNK3 inh: human KCNK3 channel inhibitors, primary screen, CHO cells, FluxOR thallium flux, B-score. Potassium channel subfamily K member 3 (Homo sapiens), O14649. FluxOR fluorescence; stronger effect = lower value. B-score at 10 µM. actives 0.84% (n = 340,000);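 active means B-score under library mean minus 4 SD, starting fluorescence ratio at most library mean plus 5 SD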;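 further: more negative B-score means stronger inhibition of thallium flux through KCNK3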
KCNK9 inh conf: KCNK9 potassium channel inhibitors, confirmation, HEK293 cells, thallium flux, duplicate | shares compounds with KCNK9 inh | FluxOR thallium flux fluorescence | inhibition, % at 10 µM | actives 43% (n = 4,900) | AID 492992, 2010;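 active means thallium signal inhibited by more than 5 SD of the compound-free buffer control wells, on both duplicate plates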
Kir21 sel: mouse Kir2.1 channel inhibition, confirmation, selectivity assay for KCNK9 modulator project, cell-based, HEK293, thallium flux. shares compounds with KCNK9 inh. Kir2.1 cells, FluxOR thallium flux fluorescence. actives 4% (n = 4,900). AID 492993, 2010. inhibition, % at 10 µM;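 active means thallium signal drop more than 5 SD beyond the mean of the no-compound control wells, seen in both duplicate plates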;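 further: signal is fluorescence rise after thallium addition divided by baseline fluorescence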
KCNK9 uninduced: thallium flux in non-induced HEK293 cells, confirmation, counter-screen for KCNK9 inhibitor project, cell-based, second counter screen, non-induced KCNK9-HEK293 | inhibition, % at 10 µM | shares compounds with KCNK9 inh | actives 40% (n = 4,900) | AID 492997, 2010 | FluxOR thallium flux;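 active means thallium signal drop beyond 5 SD of the untreated control mean, on both duplicate plates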
Hits are given with their value; i = inactive; nt = not tested or not shown. The list is not random: actives were taken first. Their share in the collection is about 3.7%.

SMILES	KCNQ1 block	Kir21 block	hERG protect	KCNQ1 pot	KCNK9 inh	KCNK3 inh	KCNK9 inh conf	Kir21 sel	KCNK9 uninduced
OCC(O)C1OC(c2ccco2)OC(CO)C1O (stereo not drawn)	nt	nt	nt	nt	nt	i	nt	nt	nt
CCn1c(SCc2ccccc2Cl)nc2nc3c(cc2c1=O)CCCC3	i	i	i	i	i	i	i	i	i
O=S(=O)(c1ccccc1)N1CCN(C/C=C/c2ccccc2)CC1	i	i	i	i	i	i	i	i	i
O=C1CCC(C(=O)Nc2cc(C(F)(F)F)ccc2-n2cncn2)=NN1	i	i	i	i	i	i	nt	nt	nt
CC(=O)Nc1sc(C)c(C)c1C(=O)OCC(=O)Nc1cccc(C)c1	nt	nt	nt	nt	nt	i	nt	nt	nt
CCc1ccc(/C=N/NC(=O)c2nnn(-c3nonc3N)c2CN2CCOCC2)cc1	i	i	i	i	i	i	nt	nt	nt
COC(=O)c1ccc(OC)c(CN2CCCN(Cc3cc(C)ccc3C)S2(=O)=O)c1	i	i	i	i	-16.9	i	62.0%	i	27.5%
Cc1ccc(C)c(NC(=O)CN(C)C(=O)c2cc3c(s2)CCCCC3)c1	i	i	i	i	i	i	nt	nt	nt
CCOC(=O)c1c(C)oc2ccc(NS(=O)(=O)c3ccc4c5c(cccc35)C(=O)N4)cc12	i	i	i	i	-10	i	36%	i	i
CCCNC(=O)c1onc(CSc2ccc(Cl)cc2)c1C(=O)NCCC(C)C	i	i	i	i	i	i	i	i	i
Cc1cccc(C2(c3cccc(C)c3)OC(=O)c3ccccc32)c1	i	i	i	i	-19	i	78%	i	43%
COc1cccc(C(=O)C2CCCN(Cc3cccc(-n4nc(C)cc4C)c3)C2)c1 (stereo not drawn)	i	i	i	i	i	i	i	i	i
O=C(C1CC1)N1CCN(c2ccc(O)cc2)CC1	i	i	i	i	i	i	nt	nt	nt
CCOc1cc(CNCCSc2nnnn2C)cc(Br)c1OCc1ccccc1	i	i	i	i	i	i	nt	nt	nt
O=C(CCC1CCCN(Cc2cccc(Cl)c2)C1)NCc1ccccc1F (stereo not drawn)	i	i	i	i	i	i	nt	nt	nt
CCC1SC2=NC(C)=C(C(=O)OCCOC)C(/C=C/c3ccccc3OC)N2C1=O (stereo not drawn)	i	i	i	i	i	i	i	i	34%
O=C(c1ccc2c(=O)n3c(nc2c1)CCC3)N1CCN(S(=O)(=O)c2cccc(F)c2)CC1	i	i	i	i	i	i	nt	nt	nt
COc1ccccc1/C=C/CN1CCN(c2ccccc2)CC1	i	i	i	i	i	i	i	i	i
COc1ccc(C(=O)C2CCCN(Cc3cccn3-c3nccs3)C2)cc1F (stereo not drawn)	i	i	i	i	i	i	i	i	i
CCCCNC(=O)c1c(CSc2ccc(Cl)cc2)noc1C(=O)NCc1ccccc1	i	i	i	i	i	i	i	i	i
Cc1nc(NCC(c2ccccc2)N(C)C)c2c(C)c(C)sc2n1 (stereo not drawn)	i	i	i	i	i	i	i	i	i
O=C(NCCC1=CCCCC1)NC12CC3CC(CC(C3)C1)C2	6	i	i	i	i	i	i	i	i
COc1ccc(NC(=O)COC(=O)CNC(=O)COc2ccccc2)cc1OC	nt	nt	nt	nt	nt	i	nt	nt	nt
Fc1cccc(NC(=S)NCCCN2CCOCC2)c1	i	i	i	i	i	i	nt	nt	nt
NNc1nc2c(F)cccc2s1	i	i	i	i	i	i	nt	nt	nt
SMILES	KCNQ1 block	Kir21 block	hERG protect	KCNQ1 pot	KCNK9 inh	KCNK3 inh	KCNK9 inh conf	Kir21 sel	KCNK9 uninduced
C/C(=N\NC(=S)NCCc1ccccc1)c1ccc(Cl)cc1Cl	i	i	i	i	i	i	i	i	i
COc1cccc(CNC(=O)CSCc2cnn(-c3ccccc3)c2-n2cccc2)c1OC	i	i	i	i	i	i	i	31%	i
c1ccc(CSc2nnc(-c3sccc3-n3cccc3)o2)cc1	i	i	i	i	-8.27	i	i	i	35.0%
COc1cc(N2CCCC2)c(OC)cc1/C=C(/C#N)c1ccc(F)cc1	7	i	i	i	-11.7	i	50.0%	i	66.0%
COc1cc(C(=O)OCc2cccc(S(=O)(=O)N3CCOCC3)c2)ccc1OCC(C)C	nt	nt	nt	nt	nt	i	nt	nt	nt
COc1ccc(OC)c(NC(=S)N(CCc2c(C)[nH]c3ccc(C)cc23)Cc2cccs2)c1	i	i	i	i	-9.4	i	34%	i	30%
Cc1nc(NCc2ccccn2)c2c3c(sc2n1)CCCC3	i	i	i	i	i	i	i	i	i
Cc1ccc(N(CCCCN2C(=O)c3ccccc3C2=O)C(=O)c2cccs2)cc1	i	i	i	i	i	i	i	i	i
COC(=O)C1=CN(Cc2ccc(C)cc2)C=C(C(=O)OC)C1c1ccc(F)c(F)c1	i	i	i	i	-11	i	i	i	39%
CCOc1ccc(NC(=O)c2ccccc2OCC(=O)c2ccccc2)cc1	i	i	i	i	-14.4	i	41.5%	i	i
O=C(CCc1ccccc1Cl)Nc1cc(S(=O)(=O)N2CCOCC2)ccc1N1CCCC1	nt	nt	nt	nt	nt	i	nt	nt	nt
CCOC(=O)Cn1c(COc2ccccc2OC)[n+](C)c2ccccc21	i	i	i	i	i	i	nt	nt	nt
COc1ccc(OC)c(NC(=O)c2cc(OC(C)=O)cc(C(=O)Nc3cc(OC)ccc3OC)c2)c1	i	i	i	i	-9.5	i	49%	i	i
CC(C)(C)OC(=O)N1CCC(c2c(C(=O)NC3CC3)cnn2-c2ccccc2)CC1	i	i	i	i	i	i	nt	nt	nt
O=C(NC1CCN(Cc2ccccc2)CC1)c1cccc(S(=O)(=O)Nc2cc(C(F)(F)F)ccc2Cl)c1	i	i	i	i	i	i	nt	nt	nt
